How the values were obtained:
Cytochrome P450 1B1 [1] = target: T1, Cytochrome P450 1B1 (Homo sapiens, UniProt Q16678); experiment: Inhibition of human liver CYP1B1 expressed in Saccharomyces cerevisiae YY7 microsomal membranes at 5 to 10 uM using 7-ethoxyresorufin as substrate after 10 mins by fluorescence assay
T1 sequence (Q16678 whole entry): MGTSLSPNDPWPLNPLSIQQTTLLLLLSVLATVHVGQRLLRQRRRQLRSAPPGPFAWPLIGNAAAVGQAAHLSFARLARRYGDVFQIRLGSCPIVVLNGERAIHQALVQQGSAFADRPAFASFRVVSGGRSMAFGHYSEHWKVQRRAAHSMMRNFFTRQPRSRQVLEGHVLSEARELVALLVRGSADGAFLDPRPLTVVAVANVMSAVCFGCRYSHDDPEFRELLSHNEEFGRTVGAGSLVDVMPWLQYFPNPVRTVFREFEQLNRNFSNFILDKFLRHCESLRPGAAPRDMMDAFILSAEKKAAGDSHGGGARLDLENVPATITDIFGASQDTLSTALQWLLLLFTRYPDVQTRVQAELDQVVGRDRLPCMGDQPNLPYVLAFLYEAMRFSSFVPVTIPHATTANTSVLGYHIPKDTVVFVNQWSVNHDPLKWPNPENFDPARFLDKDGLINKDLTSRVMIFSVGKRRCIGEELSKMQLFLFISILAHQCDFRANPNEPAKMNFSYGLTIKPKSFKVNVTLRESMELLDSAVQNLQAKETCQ
In short: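 Single-concentration screen on CYP1B1 yeast microsomes at 5 µM (10 µM per methods), with 7-ER under the regenerating-system endpoint format: 10 min at 37 °C. Percentage inhibition versus a DMSO control; each compound tested twice.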

Cytochrome P450 1A1 = target: T2, Cytochrome P450 1A1 (Homo sapiens, UniProt P04798); experiment: Inhibition of human liver CYP1A1 expressed in Saccharomyces cerevisiae YY7 microsomal membranes using 7-ethoxyresorufin as substrate after 10 mins by fluorescence assay; type: ADME, Microsomal Membrane
T2 sequence (P04798 whole entry): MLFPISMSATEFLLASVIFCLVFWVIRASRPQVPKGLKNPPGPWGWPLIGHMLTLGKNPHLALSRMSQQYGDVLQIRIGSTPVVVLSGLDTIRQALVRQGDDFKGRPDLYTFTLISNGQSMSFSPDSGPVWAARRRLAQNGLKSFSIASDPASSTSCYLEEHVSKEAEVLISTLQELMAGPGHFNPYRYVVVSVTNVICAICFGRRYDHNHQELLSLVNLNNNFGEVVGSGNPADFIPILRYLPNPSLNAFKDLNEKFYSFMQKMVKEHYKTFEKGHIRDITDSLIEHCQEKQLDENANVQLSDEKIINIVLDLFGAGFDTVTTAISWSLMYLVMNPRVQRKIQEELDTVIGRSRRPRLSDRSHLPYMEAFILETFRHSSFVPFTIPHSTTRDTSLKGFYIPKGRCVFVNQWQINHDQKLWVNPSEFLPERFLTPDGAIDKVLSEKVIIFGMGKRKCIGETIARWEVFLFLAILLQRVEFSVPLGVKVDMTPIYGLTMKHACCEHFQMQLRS
In short: (§1)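 Yeast microsomes (YY7 strain carrying human reductase) held 0.5 pmol CYP with an NADP+/glucose-6-phosphate/G6PDH regenerating system in KPi. Fluorogenic substrate per isoform: 7-ER, CEC, EOMCC or DBF. Six serial 1:20 dilutions were tested, DMSO ≤0.5%. Reactions ran 10 min at 37 °C and were stopped with Tris-acetonitrile. Endpoint fluorescence (530/590 nm for resorufin) was fitted by 4-parameter sigmoid. Triplicate, ≥3 experiments.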

Cytochrome P450 1A2 = target: T3, Cytochrome P450 1A2 (Homo sapiens, UniProt P05177); experiment: Inhibition of human liver CYP1A2 expressed in Saccharomyces cerevisiae YY7 microsomal membranes using CEC as substrate after 10 mins by fluorescence assay; type: ADME, Microsomal Membrane; in short: as §1
T3 sequence (P05177 whole entry): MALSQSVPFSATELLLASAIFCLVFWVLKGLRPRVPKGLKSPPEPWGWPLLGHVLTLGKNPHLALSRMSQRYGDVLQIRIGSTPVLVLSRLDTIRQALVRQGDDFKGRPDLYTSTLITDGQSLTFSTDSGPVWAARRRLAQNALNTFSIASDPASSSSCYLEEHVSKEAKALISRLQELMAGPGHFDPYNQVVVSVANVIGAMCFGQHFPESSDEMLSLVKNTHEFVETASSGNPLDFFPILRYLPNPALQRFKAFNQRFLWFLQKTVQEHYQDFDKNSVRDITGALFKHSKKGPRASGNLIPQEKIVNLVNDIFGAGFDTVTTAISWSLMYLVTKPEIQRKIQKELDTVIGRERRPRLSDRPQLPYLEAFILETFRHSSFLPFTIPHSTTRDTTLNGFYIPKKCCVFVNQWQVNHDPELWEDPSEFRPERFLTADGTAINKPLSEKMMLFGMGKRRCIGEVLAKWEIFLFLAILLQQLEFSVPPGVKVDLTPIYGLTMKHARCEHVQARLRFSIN

Cytochrome P450 1B1 [2] = target: T1, Cytochrome P450 1B1; experiment: Inhibition of human liver CYP1B1 expressed in Saccharomyces cerevisiae YY7 microsomal membranes using 7-ethoxyresorufin as substrate after 10 mins by fluorescence assay; in short: as §1
Cytochrome P450 2C19 = Cytochrome P450 2C19 (Homo sapiens, UniProt P33261); experiment: Inhibition of human liver CYP2C19 expressed in Saccharomyces cerevisiae YY7 microsomal membranes using DBF as substrate after 10 mins by fluorescence assay; type: ADME, Microsomal Membrane
Sequence of Cytochrome P450 2C19 (P33261 whole entry): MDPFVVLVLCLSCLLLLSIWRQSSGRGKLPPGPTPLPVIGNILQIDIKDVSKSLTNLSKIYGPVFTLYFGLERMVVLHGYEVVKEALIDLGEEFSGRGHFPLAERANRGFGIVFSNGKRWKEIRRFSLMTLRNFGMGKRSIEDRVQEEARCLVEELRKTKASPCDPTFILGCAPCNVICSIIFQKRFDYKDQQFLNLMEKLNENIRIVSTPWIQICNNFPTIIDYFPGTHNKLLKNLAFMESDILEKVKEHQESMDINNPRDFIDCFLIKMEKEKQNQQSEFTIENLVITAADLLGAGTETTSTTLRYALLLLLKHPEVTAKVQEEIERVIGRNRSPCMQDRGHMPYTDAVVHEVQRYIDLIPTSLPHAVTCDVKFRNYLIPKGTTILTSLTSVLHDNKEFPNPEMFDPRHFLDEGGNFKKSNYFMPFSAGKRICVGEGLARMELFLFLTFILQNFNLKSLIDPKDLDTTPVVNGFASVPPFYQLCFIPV

Cytochrome P450 2C9 = Cytochrome P450 2C9 (Homo sapiens, UniProt P11712); experiment: Inhibition of human liver CYP2C9 expressed in Saccharomyces cerevisiae YY7 microsomal membranes using DBF as substrate after 10 mins by fluorescence assay; type: ADME, Microsomal Membrane
Sequence of Cytochrome P450 2C9 (P11712 whole entry): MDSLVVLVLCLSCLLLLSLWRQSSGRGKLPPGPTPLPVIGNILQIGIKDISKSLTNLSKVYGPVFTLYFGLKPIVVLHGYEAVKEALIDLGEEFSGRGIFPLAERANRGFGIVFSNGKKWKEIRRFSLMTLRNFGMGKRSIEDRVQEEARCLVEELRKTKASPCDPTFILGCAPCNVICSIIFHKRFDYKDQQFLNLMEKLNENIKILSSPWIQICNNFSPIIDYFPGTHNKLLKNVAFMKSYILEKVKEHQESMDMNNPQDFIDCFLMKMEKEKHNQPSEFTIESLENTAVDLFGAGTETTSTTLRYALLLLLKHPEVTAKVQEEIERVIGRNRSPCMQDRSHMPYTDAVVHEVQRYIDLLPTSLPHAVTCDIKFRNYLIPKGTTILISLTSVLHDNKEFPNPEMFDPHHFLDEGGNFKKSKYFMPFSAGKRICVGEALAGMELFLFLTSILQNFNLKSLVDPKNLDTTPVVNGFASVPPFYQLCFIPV

Cytochrome P450 3A4 = Cytochrome P450 3A4 (Homo sapiens, UniProt P08684); experiment: Inhibition of human liver CYP3A4 expressed in Saccharomyces cerevisiae YY7 microsomal membranes using DBF as substrate after 10 mins by fluorescence assay; type: ADME, Microsomal Membrane
Sequence of Cytochrome P450 3A4 (P08684 whole entry): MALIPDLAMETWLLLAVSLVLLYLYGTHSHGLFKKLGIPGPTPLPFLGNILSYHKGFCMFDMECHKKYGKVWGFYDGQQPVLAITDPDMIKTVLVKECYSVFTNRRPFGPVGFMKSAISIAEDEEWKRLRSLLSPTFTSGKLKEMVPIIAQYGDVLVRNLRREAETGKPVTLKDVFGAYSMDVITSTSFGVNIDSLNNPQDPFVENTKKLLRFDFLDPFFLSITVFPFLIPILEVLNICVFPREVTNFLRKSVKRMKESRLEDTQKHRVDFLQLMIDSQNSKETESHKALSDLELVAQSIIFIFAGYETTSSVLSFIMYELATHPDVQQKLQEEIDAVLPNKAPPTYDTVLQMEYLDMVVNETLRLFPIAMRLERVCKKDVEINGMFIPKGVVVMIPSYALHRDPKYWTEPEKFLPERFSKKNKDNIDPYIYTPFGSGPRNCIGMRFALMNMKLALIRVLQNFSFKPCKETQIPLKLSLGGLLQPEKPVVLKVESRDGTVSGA

Cytochrome P450 2D6 = Cytochrome P450 2D6 (Homo sapiens, UniProt P10635); experiment: Inhibition of human liver CYP2D6 expressed in Saccharomyces cerevisiae YY7 microsomal membranes using EOMCC as substrate after 10 mins by fluorescence assay; type: ADME, Microsomal Membrane; in short: as §1
Sequence of Cytochrome P450 2D6 (P10635 whole entry): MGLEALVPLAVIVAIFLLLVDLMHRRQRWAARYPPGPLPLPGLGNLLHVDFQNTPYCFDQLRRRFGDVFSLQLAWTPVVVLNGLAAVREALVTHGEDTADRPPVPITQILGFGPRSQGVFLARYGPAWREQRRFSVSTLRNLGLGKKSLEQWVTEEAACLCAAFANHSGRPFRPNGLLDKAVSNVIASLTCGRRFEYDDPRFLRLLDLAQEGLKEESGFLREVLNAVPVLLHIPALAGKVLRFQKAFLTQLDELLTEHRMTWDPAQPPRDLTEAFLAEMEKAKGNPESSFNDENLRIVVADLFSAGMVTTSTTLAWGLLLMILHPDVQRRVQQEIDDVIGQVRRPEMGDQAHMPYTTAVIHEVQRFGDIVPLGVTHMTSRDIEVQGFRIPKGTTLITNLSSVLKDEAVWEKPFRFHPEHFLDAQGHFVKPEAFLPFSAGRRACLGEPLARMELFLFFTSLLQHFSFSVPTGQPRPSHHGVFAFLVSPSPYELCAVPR

Compound	inhibition (INH) (Cytochrome P450 1B1 [1])	IC50 (Cytochrome P450 1A1) [nM]	IC50 (Cytochrome P450 1A2) [nM]	IC50 (Cytochrome P450 1B1 [2]) [nM]	IC50 (Cytochrome P450 2C19) [nM]	IC50 (Cytochrome P450 2C9) [nM]	IC50 (Cytochrome P450 3A4) [nM]	IC50 (Cytochrome P450 2D6) [nM]
O=C(/C=C/c1cccnc1)c1cc2ccccc2c2ccccc12	Active	58	669	133				
COc1ccc(/C=C/C(=O)c2cccnc2)cc1OC	Active	1400	258	19	> 20000	> 20000	53000	1100
COc1cc(OC)cc(C(=O)/C=C/c2cccnc2)c1	Active	879	306	106				
COc1cccc(/C=C/C(=O)c2cccnc2)c1	Active	10500	752	32	> 20000	> 20000	1280	1000
O=C(/C=C/c1cccnc1)c1ccc2ccc3ccccc3c2c1	Active	122	1000	48	> 20000	> 20000	26000	12000
COc1ccc(C(=O)/C=C/c2cccnc2)c(OC)c1	Active	1500	432	93	> 20000	> 20000	11000	7700
O=C(/C=C/c1ccccc1)c1cccnc1	Active	31800	4700	77	> 20000	> 20000	11100	8200
COc1ccc(C(=O)/C=C/c2cccnc2)c(OC)c1OC	Active	5300	176	137				
O=C(/C=C/c1cccnc1)c1cccc(Br)c1	Active	2600	162	64	> 20000	> 20000	14000	8000
COc1cccc(C(=O)/C=C/c2cccnc2)c1	Active	3500	480	130				
O=C(/C=C/c1cccnc1)c1ccc2ccccc2c1	Active	349	636	15	> 20000	> 20000	28000	4400
O=C(/C=C/c1ccc(Cl)c(Cl)c1)c1cccnc1	Active	2000	624	96	> 20000	> 20000	15000	10200
COc1ccc(C(=O)/C=C/c2cccnc2)cc1	Active	3600	2400	525				
O=C(/C=C/c1ccc2c(c1)OCO2)c1cccnc1	Active	1500	1500	29	> 20000	> 20000	12000	14000
COc1ccc(C(=O)/C=C/c2cccnc2)cc1OC	Active	3100	705	176				
O=C(/C=C/c1ccc(F)c(F)c1)c1cccnc1	Active	11800	860	120				
O=C(/C=C/c1cccnc1)c1ccc(-c2ccccc2)cc1	Active	17000	2300	189				
O=C(/C=C/c1cccnc1)c1ccc2ccc3cccc4ccc1c2c34	Active	2200	2100	162				
O=C(/C=C/c1cccnc1)c1cccc2ccccc12	Active	958	214	23	> 20000	> 20000	6000	1300
O=C(/C=C/c1cccc(O)c1)c1cccnc1	Active	25000	2900	466				
COc1ccc(/C=C/C(=O)c2cccnc2)cc1O	Active	2600	1700	112				
COc1cc(/C=C/C(=O)c2cccnc2)cc(OC)c1OC	Active	288	515	349				
O=C(/C=C/c1ccncc1)c1ccc2ccccc2c1	Active	907	300	187				
